Molecules are shown by their SMILES. Active and inactive are the calls of the source. How the calls were made is not given here.

Sequence of Muscarinic acetylcholine receptor M2 (Homo sapiens) (P08172 whole entry, looked up): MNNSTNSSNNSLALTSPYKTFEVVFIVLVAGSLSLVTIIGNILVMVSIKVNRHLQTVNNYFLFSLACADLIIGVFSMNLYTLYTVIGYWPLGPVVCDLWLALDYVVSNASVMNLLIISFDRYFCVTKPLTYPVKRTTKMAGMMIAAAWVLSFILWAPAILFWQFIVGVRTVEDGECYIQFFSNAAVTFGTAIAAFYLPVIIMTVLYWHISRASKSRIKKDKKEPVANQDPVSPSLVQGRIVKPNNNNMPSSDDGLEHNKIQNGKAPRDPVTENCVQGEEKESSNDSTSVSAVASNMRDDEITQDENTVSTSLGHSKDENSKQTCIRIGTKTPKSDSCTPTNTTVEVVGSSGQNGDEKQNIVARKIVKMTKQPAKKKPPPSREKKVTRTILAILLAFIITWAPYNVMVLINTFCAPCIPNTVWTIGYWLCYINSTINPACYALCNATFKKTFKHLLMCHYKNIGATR

This test concerns the target Muscarinic acetylcholine receptor M2 (Homo sapiens) (UniProt P08172). Put plainly: M2 receptor positive allosteric modulation off-target check, dose response, selectivity assay for M1 muscarinic PAM project, cell-based, CHO-K1 M2/Gqi5, Fluo-4 calcium, ACh EC20 (AID 2430). Particulars: CHO-K1 M2/Gqi5 calcium Fluo-4, ACh EC20 PAM mode; series mostly up to 30 µM. The method in brief:
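Measured by – calcium flux measured with Fluo-4 fluorescent dye · System – CHO-K1 cells transfected with human M2 receptor and Gqi5 · Incubation – 37 °C dye loading, 1.5 min compound, 50 s ACh, 25 °C · Buffer or medium – HEPES- and probenecid-supplemented HBSS, pH 7.4 · Dosing – test compound with 0.3% DMSO final · Reagent – ACh near EC20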
For the compound `Cn1cc(-c2cc(F)c(CN3C(=O)C(=O)c4ccccc43)c(F)c2)cn1`, the result was inactive. The same measure for `O=C1C(=O)N(Cc2ccc(Oc3ccccc3)cc2)c2ccc(OC(F)(F)F)cc21`: “inactive”; for `Cc1cc(NC(=O)CS(=O)(=O)c2cn(Cc3cc(Br)ccc3F)c3ccccc23)no1`: “inactive”. To `Cn1cc(-c2ccc(CN3C(=O)C(=O)c4ccccc43)c(F)c2)cn1` belongs “inactive”.

The values above are taken from PubChem BioAssay AID2430 (Vanderbilt High Throughput Screening Facility, 2010).
